Data: ChEMBL document CHEMBL1221386, “Synthesis and pharmacological evaluation of 3-aryl-3-azolylpropan-1-amines as selective triple serotonin/norepinephrine/dopamine reuptake inhibitors” (Bioorg Med Chem Lett, 2010)

Key:
[1] = target: Sodium-dependent serotonin transporter (Rattus norvegicus) (UniProt P31652); experiment: Displacement of [3H]paroxetine from SERT in rat cerebral cortex at 1 uM; type: tissue-based
In short: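 Competition binding against 2 nM [3H]paroxetine on freshly prepared rat frontal cortex membranes, homogenized and centrifuged twice at 20,000g, then resuspended in incubation buffer. Tris–HCl pH 7.4 buffer with NaCl and 5 mM KCl. Incubation 2 h at 25 °C, run in triplicate. Nonspecific binding defined with citalopram. Read-out is percent inhibition at 1 µM.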

[2] = target: T1, Sodium-dependent dopamine transporter (Homo sapiens, UniProt Q01959); experiment: Inhibition of dopamine reuptake at human dopamine transporter expressed in CHO cells; type: cell-based
In short: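 CHO-K1 cells stably expressing human DAT, assayed for [3H]DA uptake in duplicate. Nomifensine served as standard. IC50 determined.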

[3] = Half life in rat liver microsomes; type: ADME, Microsome
In short: (§1)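 Metabolic stability in human or rat liver microsomes. Half-lives measurable up to 60 min.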

[4] = target: T2, Sodium-dependent noradrenaline transporter (Homo sapiens, UniProt P23975); experiment: Inhibition of norepinephrine reuptake at human NET expressed in MDCK cells; type: cell-based
[5] = target: T3, Sodium-dependent serotonin transporter (Homo sapiens, UniProt P31645); experiment: Inhibition of serotonin reuptake at human SERT expressed in HEK293 cells; type: cell-based
Target sequence in this assay (P31645 whole entry): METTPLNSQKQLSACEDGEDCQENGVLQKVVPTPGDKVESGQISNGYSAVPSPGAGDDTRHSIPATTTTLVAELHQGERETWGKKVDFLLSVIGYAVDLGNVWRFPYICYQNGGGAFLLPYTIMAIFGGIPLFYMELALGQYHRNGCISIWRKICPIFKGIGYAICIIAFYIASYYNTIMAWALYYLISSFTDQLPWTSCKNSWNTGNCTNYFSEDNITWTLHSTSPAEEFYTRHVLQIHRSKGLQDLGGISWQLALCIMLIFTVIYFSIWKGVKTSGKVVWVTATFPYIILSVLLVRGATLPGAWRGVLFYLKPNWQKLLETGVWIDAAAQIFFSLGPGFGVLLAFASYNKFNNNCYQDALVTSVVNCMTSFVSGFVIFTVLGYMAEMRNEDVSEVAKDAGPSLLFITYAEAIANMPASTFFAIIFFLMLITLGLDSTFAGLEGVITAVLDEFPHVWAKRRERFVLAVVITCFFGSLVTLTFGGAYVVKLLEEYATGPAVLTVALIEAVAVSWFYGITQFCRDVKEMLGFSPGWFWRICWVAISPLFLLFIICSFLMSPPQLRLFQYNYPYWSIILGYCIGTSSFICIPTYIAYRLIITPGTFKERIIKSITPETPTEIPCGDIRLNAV

[6] = target: T3, Sodium-dependent serotonin transporter; experiment: Inhibition of serotonin reuptake at human SERT expressed in HEK293 cells at 100 nM
Target sequence in this assay (P31645 whole entry, looked up): as the sequence (P31645 whole entry) above

[7] = target: T1, Sodium-dependent dopamine transporter; experiment: Inhibition of dopamine reuptake at human dopamine transporter expressed in CHO cells at 100 nM
[8] = Half life in human liver microsomes; type: ADME, Microsome; in short: as §1
[9] = target: T2, Sodium-dependent noradrenaline transporter; experiment: Inhibition of norepinephrine reuptake at human NET expressed in MDCK cells at 100 nM
[10] = target: Sodium-dependent serotonin transporter (Rattus norvegicus) (UniProt P31652); experiment: Displacement of [3H]paroxetine from SERT in rat cerebral cortex at 100 nM
Mus musculus [11] = experiment: Antidepressant activity in mouse assessed as change in locomotion at 90 mg/kg, po; type: functional
Mus musculus [12] = experiment: Antidepressant activity in mouse assessed as reduction of mobility time by forced swimming test at 10 mg/kg, po; type: functional; set-up: scale not given: the % may be the effect or the level left
In short: (§2)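 Mouse forced swimming test with oral dosing. Read-out is immobility time, expressed as % reduction of immobility. Minimal effective dose is the lowest dose with p <0.05. ED50 is given with 95% confidence limits. Doses are in mg/kg.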

Mus musculus [13] = experiment: Potentiation of […]-induced serotonin syndrome like behavior in mouse at 30 mg/kg, po; type: functional
In short: (§3)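 Mice, oral dosing. For serotonin potentiation, 5-hydroxytryptophan (5-HTP, serotonin precursor) is given to induce serotonin syndrome-like head twitch/stereotypy counts. Response is expressed as % potentiation relative to control group (0%). Minimal effective dose is the lowest dose reaching p <0.05. Doses are in mg/kg.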

Mus musculus [14] = experiment: Anxiolytic activity in mouse assessed as inhibition of marble buried at 30 mg/kg, ip by marble burying test; type: functional; details: route intraperitoneal
Mus musculus [15] = experiment: Antidepressant activity in po dosed mouse assessed as reduction of mobility time by forced swimming test; type: functional; details: for minimal effective dose: read-out: MED; in short: as §2
Mus musculus [16] = experiment: Antidepressant activity in mouse assessed as change in locomotion at 30 mg/kg, po; type: functional
Mus musculus [17] = experiment: Potentiation of […]-induced serotonin syndrome like behavior in po dosed mouse; type: functional; details: read-out: MED; in short: as §3
Mus musculus [18] = experiment: Antidepressant activity in po dosed mouse assessed as reduction of mobility time by tail suspension test; type: functional; details: read-out: MED
In short: (§4)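 Mouse tail suspension test with oral dose–response. Read-out is immobility time, reported as % reduction of immobility. Minimal effective dose is the lowest dose giving p <0.05. Doses are in mg/kg.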

Mus musculus [19] = experiment: Antidepressant activity in mouse assessed as change in locomotion at 60 mg/kg, po; type: functional
Mus musculus [20] = experiment: Analgesic activity in mouse assessed as reduction of acetic acid-induced writhing at 30 mg/kg
Mus musculus [21] = experiment: Antidepressant activity in mouse assessed as reduction of mobility time at 5 mg/kg, po by tail suspension test; type: functional; set-up: scale not given: the % may be the effect or the level left; in short: as §4
Mus musculus [22] = experiment: Anxiolytic activity in mouse assessed as inhibition of marble buried at 10 mg/kg, ip by marble burying test; type: functional; details: route intraperitoneal
Mus musculus [23] = experiment: Antidepressant activity in mouse assessed as reduction of mobility time by forced swimming test at 30 mg/kg, ip; set-up: scale not given: the % may be the effect or the level left; details: route intraperitoneal
Mus musculus [24] = experiment: Antidepressant activity in mouse assessed as reduction of mobility time at 7 mg/kg, po by tail suspension test; type: functional; set-up: scale not given: the % may be the effect or the level left; in short: as §4
Mus musculus [25] = experiment: Potentiation of […]-induced serotonin syndrome like behavior in mouse at 10 mg/kg, po; type: functional; in short: as §3

T1 sequence (Q01959 whole entry): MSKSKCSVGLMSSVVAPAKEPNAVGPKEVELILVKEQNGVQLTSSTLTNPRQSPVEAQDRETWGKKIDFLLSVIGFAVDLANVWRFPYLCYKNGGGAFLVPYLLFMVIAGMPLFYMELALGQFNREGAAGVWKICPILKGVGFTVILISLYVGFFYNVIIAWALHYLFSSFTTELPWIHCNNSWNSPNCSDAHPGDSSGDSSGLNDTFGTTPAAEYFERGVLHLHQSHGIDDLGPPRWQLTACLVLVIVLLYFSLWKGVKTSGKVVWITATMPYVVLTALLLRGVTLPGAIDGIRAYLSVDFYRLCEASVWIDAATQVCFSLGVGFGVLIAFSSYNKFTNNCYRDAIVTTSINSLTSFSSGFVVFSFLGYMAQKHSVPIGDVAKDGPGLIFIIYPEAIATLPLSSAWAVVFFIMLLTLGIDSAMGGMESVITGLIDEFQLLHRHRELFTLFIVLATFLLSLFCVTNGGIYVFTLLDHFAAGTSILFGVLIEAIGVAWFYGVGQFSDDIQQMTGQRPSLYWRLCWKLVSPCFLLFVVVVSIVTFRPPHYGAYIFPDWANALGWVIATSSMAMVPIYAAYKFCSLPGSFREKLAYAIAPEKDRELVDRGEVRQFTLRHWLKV
Sodium-dependent serotonin transporter (Rattus norvegicus), sequence (P31652 whole entry): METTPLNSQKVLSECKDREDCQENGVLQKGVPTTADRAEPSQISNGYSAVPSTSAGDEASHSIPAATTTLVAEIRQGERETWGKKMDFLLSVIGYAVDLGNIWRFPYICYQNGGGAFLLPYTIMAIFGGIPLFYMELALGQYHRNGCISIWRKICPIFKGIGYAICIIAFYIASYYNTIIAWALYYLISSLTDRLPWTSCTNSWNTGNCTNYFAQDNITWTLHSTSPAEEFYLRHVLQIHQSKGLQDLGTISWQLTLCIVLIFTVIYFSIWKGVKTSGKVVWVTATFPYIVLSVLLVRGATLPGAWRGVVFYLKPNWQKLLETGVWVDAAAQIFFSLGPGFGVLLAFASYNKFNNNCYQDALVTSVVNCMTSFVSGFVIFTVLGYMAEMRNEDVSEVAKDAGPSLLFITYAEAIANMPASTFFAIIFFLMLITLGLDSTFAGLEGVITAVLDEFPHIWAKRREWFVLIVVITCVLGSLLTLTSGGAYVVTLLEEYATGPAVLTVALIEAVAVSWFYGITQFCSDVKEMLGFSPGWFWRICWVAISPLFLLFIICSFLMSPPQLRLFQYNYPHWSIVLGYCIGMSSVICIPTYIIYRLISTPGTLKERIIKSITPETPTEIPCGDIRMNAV
T2 sequence (P23975 whole entry): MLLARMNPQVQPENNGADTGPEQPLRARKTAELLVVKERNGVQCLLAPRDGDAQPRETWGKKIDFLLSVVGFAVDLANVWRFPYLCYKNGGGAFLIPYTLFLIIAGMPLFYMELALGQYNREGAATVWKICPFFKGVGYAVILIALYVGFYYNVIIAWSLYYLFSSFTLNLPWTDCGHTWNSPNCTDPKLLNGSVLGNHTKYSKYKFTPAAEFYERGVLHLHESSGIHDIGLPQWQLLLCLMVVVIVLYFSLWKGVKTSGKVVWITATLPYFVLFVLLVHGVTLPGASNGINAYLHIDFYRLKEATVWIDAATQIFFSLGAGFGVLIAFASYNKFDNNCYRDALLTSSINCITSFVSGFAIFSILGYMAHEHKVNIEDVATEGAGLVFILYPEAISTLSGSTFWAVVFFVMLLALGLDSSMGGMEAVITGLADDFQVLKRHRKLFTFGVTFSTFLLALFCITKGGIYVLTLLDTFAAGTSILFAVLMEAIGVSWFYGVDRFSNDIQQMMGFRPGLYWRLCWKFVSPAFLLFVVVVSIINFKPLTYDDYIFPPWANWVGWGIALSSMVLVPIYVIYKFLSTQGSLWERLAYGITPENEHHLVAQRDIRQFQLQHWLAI

Compound | inhibition [1] [%] | inhibition [6] [%] | inhibition [7] [%] | inhibition [9] [%] | inhibition [10] [%] | other results
Cc1ccc2cc(C(CCN(C)C)n3ncnn3)ccc2c1 (racemic) | 87.7 |  |  |  |  | 
CN(C)CCC(c1ccc(Cl)c(Cl)c1)n1ncnn1 (racemic) | 72 | 27 | 58 | 37 |  | IC50 [2]: 78 nM; half-life [3]: 3 min; IC50 [4]: 234 nM; IC50 [5]: 279 nM; half-life [8]: 55 min
CNCCC(c1ccc2ccccc2c1)n1nnc(C)n1 (racemic) | 93.6 |  |  |  |  | 
CNCCC(c1ccc2cc(F)ccc2c1)n1nnc(C)n1 (racemic) |  | 58 | 10 | 39 | 81.3 | half-life [3]: 27 min; half-life [8]: > 60 min
CNCCC(c1ccc(Oc2ccccc2)cc1)n1ncnn1 (racemic) |  |  |  |  | -1.7 | 
CN(C)CCC(c1cccc(Cl)c1)n1ncnn1 (racemic) |  |  |  |  | -5.6 | 
Clc1ccc([C@]23CNC[C@H]2C3)cc1Cl [AMITIFADINE] |  |  |  |  |  | Activity (Mus musculus [11]): 148%; Activity (Mus musculus [12]): 18%; Activity (Mus musculus [13]): 54%; inhibition in vivo at 30 mg/kg (Mus musculus [14]): 99.1%; ED50 (Mus musculus [15]): 30.1 mg/kg; minimal effective dose (Mus musculus [15]): 50 mg/kg; Activity (Mus musculus [16]): 150%; minimal effective dose (Mus musculus [17]): 30 mg/kg; minimal effective dose (Mus musculus [18]): 5 mg/kg; Activity (Mus musculus [19]): 131%; inhibition in vivo at 30 mg/kg (Mus musculus [20]): 93.7%; Activity (Mus musculus [21]): 33.2%
Cc1ccc(C(CCN(C)C)n2ncnn2)cc1C (racemic) | 49.2 |  |  |  |  | 
CNCCC(c1ccc(Cl)c(Cl)c1)n1ncnn1 (racemic) | 86 | 35 | 48 | 56 |  | IC50 [2]: 116 nM; half-life [3]: > 60 min; IC50 [4]: 69 nM; IC50 [5]: 181 nM; half-life [8]: > 60 min
COc1ccc2cc(C(CCN(C)C)n3ncnn3)ccc2c1 (racemic) |  | 44 | 36 | 39 | 33.6 | 
CN(C)CCC(c1ccc(Cl)cc1)n1ncnn1 (racemic) | 32.4 |  |  |  |  | 
CNCCC(c1ccc(Cl)cc1)n1ncnn1 (racemic) | 41.1 |  |  |  |  | 
CNCCC(c1ccc2cc(F)ccc2c1)n1ncnn1 (racemic) |  | 59 | 6 | 25 | 80.1 | half-life [3]: 29 min; half-life [8]: > 60 min
CNCCC(c1cccc2ccccc12)n1ncnn1 (racemic) | 51.6 |  |  |  |  | 
CN(C)CCC(c1ccc(OCc2ccccc2)cc1)n1ncnn1 (racemic) |  |  |  |  | 9.5 | 
COc1ccc(C(CCN(C)C)n2ncnn2)cc1OC (racemic) |  |  |  |  | 12.9 | 
CN(C)CCC(c1ccc(F)c(F)c1)n1ncnn1 (racemic) | 25.3 |  |  |  |  | 
CNCCC(c1ccc(Br)cc1)n1ncnn1 (racemic) |  |  |  |  | 10.7 | 
Cc1nnn(C(CCN(C)C)c2ccc3ccccc3c2)n1 (racemic) | 85 |  |  |  |  | 
CN(C)CCC(c1ccc2cc(F)ccc2c1)n1ncnn1 (racemic) |  | 61 | 7 | 12 | 74.1 | half-life [3]: 3 min; half-life [8]: > 60 min
CNCCC(Oc1ccc(C(F)(F)F)cc1)c1ccccc1 (stereo not drawn) [FLUOXETINE] |  |  |  |  |  | inhibition in vivo at 10 mg/kg (Mus musculus [22]): 60.3%; minimal effective dose (Mus musculus [15]): 50 mg/kg; minimal effective dose (Mus musculus [17]): 3 mg/kg
CNCC[C@H](c1ccc(Cl)c(Cl)c1)n1nnc(C)n1 |  |  |  |  | 20 | 
CN(C)CCC(c1ccc2ccccc2c1)n1ncnn1 (racemic) | 85.1 | 41 | 20 | 30 |  | IC50 [2]: 616 nM; half-life [3]: 3 min; IC50 [4]: 264 nM; IC50 [5]: 138 nM; half-life [8]: 50 min; Activity (Mus musculus [23]): 43.2%

Compound | inhibition [1] [%] | inhibition [6] [%] | inhibition [7] [%] | inhibition [9] [%] | inhibition [10] [%] | other results
CN(C)CCC(c1ccc(Cl)c(Cl)c1)n1nccn1 (racemic) | 69.9 |  |  |  |  | 
CNCC[C@H](c1ccc2ccccc2c1)n1nnc(C)n1 |  | 23 | 3 | 37 | 34.5 | 
CN(C)CCC(c1ccc2cc(Cl)ccc2c1)n1ncnn1 (racemic) | 54.3 | 46 | 18 | 32 |  | 
CNCCC(c1ccccc1Cl)n1nnc(C)n1 (racemic) |  |  |  |  | 5.9 | 
COc1ccc(C(CN(C)C)C2(O)CCCCC2)cc1 (stereo not drawn) [VENLAFAXINE] |  |  |  |  |  | Activity (Mus musculus [24]): 56.3%; inhibition in vivo at 30 mg/kg (Mus musculus [14]): 82.3%; Activity (Mus musculus [25]): 129%; ED50 (Mus musculus [15]): 38.4 mg/kg; minimal effective dose (Mus musculus [15]): 30 mg/kg; Activity (Mus musculus [16]): 119%; minimal effective dose (Mus musculus [17]): 10 mg/kg; minimal effective dose (Mus musculus [18]): 7 mg/kg; Activity (Mus musculus [19]): 139%; inhibition in vivo at 30 mg/kg (Mus musculus [20]): 70.2%; Activity (Mus musculus [23]): 35.2%
CNCCC(c1ccc(OC(F)(F)F)cc1)n1ncnn1 (racemic) |  |  |  |  | 3.1 | 
CNCCC(c1ccc(Cl)c(Cl)c1)n1nnc(C)n1 (racemic) | 86 |  |  |  |  | 
CN(C)CCC(c1ccc(Cl)cc1Cl)n1ncnn1 (racemic) |  |  |  |  | -0.2 | 
CNCCC(c1ccc2cc(OC)ccc2c1)n1nnc(C)n1 (racemic) |  | 82 | 3 | 84 | 80.2 | 
CNCCC(c1ccc2cc(Cl)ccc2c1)n1ncnn1 (racemic) | 52.1 | -4 |  | 20 |  | 
COc1ccc(C(CCN(C)C)n2ncnn2)cc1Cl (racemic) | 39.9 |  |  |  |  | 
Cc1nnn(C(CCN(C)C)c2ccc(Cl)c(Cl)c2)n1 (racemic) | 69.4 |  |  |  |  | 
Cc1nnn(C(CCN(C)C)c2ccc3cc(F)ccc3c2)n1 (racemic) |  | 61 | 6 | 10 | 67.5 | 
CNCC[C@@H](c1ccc2ccccc2c1)n1nnc(C)n1 |  | 82 | 7 | 79 | 60.2 | 
CNCCC(c1ccc2cc(OC)ccc2c1)n1ncnn1 (racemic) |  | 88 | 4 | 70 | 81.2 | 
CNCCC(c1ccc2ccccc2c1)n1ncnn1 (racemic) | 90.4 | 78 | 10 | 84 |  | IC50 [2]: 1240 nM; half-life [3]: 12 min; IC50 [4]: 13.3 nM; IC50 [5]: 32 nM; half-life [8]: 49 min
CNCCC(c1ccc2ccccc2c1)n1nnc(-c2ccccc2)n1 (racemic) | 98.4 |  |  |  |  | Activity (Mus musculus [23]): 5.5%
CNCCC(c1ccc(Cl)c(Cl)c1Cl)n1ncnn1 (racemic) |  |  |  |  | 39.1 | 
CNCCC(c1ccc2cc(C)ccc2c1)n1ncnn1 (racemic) | 93.3 | 93 | 3 | 55 |  | 
Cc1nnn(C(CCN(C)C)c2ccc(C(C)(C)C)cc2)n1 (racemic) |  |  |  |  | -3 | 
CN(C)CCC(c1ccc2ccccc2c1)n1nnc(-c2ccccc2)n1 (racemic) | 92.6 |  |  |  |  | 
CNCCC(c1ccc(C(F)(F)F)cc1)n1ncnn1 (racemic) |  |  |  |  | 15.3 | 
